# Measurements from different studies.
# Protocols differ between the studies behind these lines.
# CSF1R: Macrophage colony-stimulating factor 1 receptor (CSF1R, Homo sapiens, UniProt P07333)
# CSF1R autoinhibited: Macrophage colony-stimulating factor 1 receptor, autoinhibited (CSF1R, Homo sapiens, UniProt P07333)
Compound,target,assay,setting,quantity,result
CCCCC(=O)Nc1ccc(-c2ccc3ncn(CCC)c(=O)c3c2)cn1,CSF1R,"binding, competition with immobilised ligand",0.5 µM,remaining binding,88%
Cc1ccc(NC(=O)c2ccnc(C(F)(F)F)c2)cc1-c1cc(OCCO)nc(N2CCOCC2)c1,CSF1R autoinhibited,"binding, competition with immobilised ligand",1 µM,remaining binding,87%
CC#CC(=O)N1CCC[C@H]1c1nc(-c2ccc(C(=O)Nc3ccccn3)cc2)c2c(N)nccn12,CSF1R,"enzyme activity, inhibitor",1 µM,inhibition,0%
COc1ccc2[nH]c3c4[nH]c5ccc(OC)cc5c4c4c(c3c2c1)C(=O)NC4=O,CSF1R,"binding, competition with immobilised ligand",1 µM,remaining binding,58%
N#Cc1ccc(NC(=O)Nc2ccccc2)cc1,CSF1R,"cell-free assay, competition with immobilised ligand",25 µM,remaining binding,61%
C=CC(=O)N1CCC([C@@H]2CCNc3c(C(N)=O)c(-c4ccc(Oc5ccccc5)cc4)nn32)CC1,CSF1R autoinhibited,cell-free assay,1 µM,inhibition,0%
C#Cc1cnc(Nc2ccnc(CO)c2)nc1Nc1ccccc1S(C)(=O)=NC#N (centres unmarked),CSF1R,cell-free assay,1 µM,remaining signal,53%
C1=C/COCc2cc(ccc2OCCN2CCCC2)Nc2nccc(n2)-c2cccc(c2)COC/1,CSF1R autoinhibited,binding,0.1 µM,remaining binding,53%
